Assay results from ChEMBL document CHEMBL5376013, “Design, synthesis and biological evaluation of novel morpholinopyrimidine-5-carbonitrile derivatives as dual PI3K/mTOR inhibitors” (RSC Med Chem, 2024).

Columns and labels:
Format in all cases: functional
Settings in all cases: read-out: GI
A498 = test: Antitumor activity against human A498 cells assessed as growth inhibition at 10 uM relative to control
In short: (§1)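 After drug addition, plates were incubated 48 h at 37 °C under 5% CO2. Adherent cells were fixed with cold TCA (10% final, 60 min, 4 °C) and suspension cells with 16% final TCA. Staining used 0.4% SRB in 1% acetic acid, solubilized in 10 mM trizma, read at A515. Percent growth was calculated from time-zero, control and treated absorbances.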

OVCAR-5 = test: Antitumor activity against human OVCAR-5 cells assessed as growth inhibition at 10 uM relative to control; in short: as §1
OVCAR-3 = test: Antitumor activity against human OVCAR-3 cells assessed as growth inhibition at 10 uM relative to control; in short: as §1
SNB-19 = test: Antitumor activity against human SNB-19 cells assessed as growth inhibition at 10 uM relative to control
In short: (§2)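 Drug exposure 48 h at 37 °C, 5% CO2. Adherent cells fixed with cold TCA (10% final), suspension cells with TCA (16% final). Stained with 0.4% SRB in 1% acetic acid, dissolved in 10 mM Tris, A515. Growth relative to time-zero and untreated control.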

SK-OV-3 = test: Antitumor activity against human SK-OV-3 cells assessed as growth inhibition at 10 uM relative to control; in short: as §2
KM12 = test: Antitumor activity against human KM12 cells assessed as growth inhibition at 10 uM relative to control; in short: as §1
SK-MEL-2 = test: Antitumor activity against human SK-MEL-2 cells assessed as growth inhibition at 10 uM relative to control; in short: as §1
ACHN = test: Antitumor activity against human ACHN cells assessed as growth inhibition at 10 uM relative to control; in short: as §1
SW-620 = test: Antitumor activity against human SW-620 cells assessed as growth inhibition at 10 uM relative to control; in short: as §2
HCT-15 = test: Antitumor activity against human HCT-15 cells assessed as growth inhibition at 10 uM relative to control; in short: as §1
SK-MEL-28 = test: Antitumor activity against human SK-MEL-28 cells assessed as growth inhibition at 10 uM relative to control; in short: as §2
BT-549 = test: Antitumor activity against human BT-549 cells assessed as growth inhibition at 10 uM relative to control; in short: as §1
SF-539 = test: Antitumor activity against human SF-539 cells assessed as growth inhibition at 10 uM relative to control; in short: as §1
NCI-H522 = test: Antitumor activity against human NCI-H522 cells assessed as growth inhibition at 10 uM relative to control; in short: as §1
NCI/ADR-RES = test: Antitumor activity against human NCI-ADR-RES cells assessed as growth inhibition at 10 uM relative to control; in short: as §1
LOX IMVI = test: Antitumor activity against human LOX IMVI cells assessed as growth inhibition at 10 uM relative to control; in short: as §1
CCRF-CEM = test: Antitumor activity against human CCRF-CEM cells assessed as growth inhibition at 10 uM relative to control; in short: as §1
SN12C = test: Antitumor activity against human SN12C cells assessed as growth inhibition at 10 uM relative to control; in short: as §2
OVCAR-8 = test: Antitumor activity against human OVCAR-8 cells assessed as growth inhibition at 10 uM relative to control; in short: as §1
Malme-3M = test: Antitumor activity against human Malme-3M cells assessed as growth inhibition at 10 uM relative to control; in short: as §1
SF-268 = test: Antitumor activity against human SF-268 cells assessed as growth inhibition at 10 uM relative to control; in short: as §1
MOLT-4 = test: Antitumor activity against human MOLT-4 cells assessed as growth inhibition at 10 uM relative to control; in short: as §1
DU-145 = test: Antitumor activity against human DU-145 cells assessed as growth inhibition at 10 uM relative to control; in short: as §1
RPMI-8226 = test: Antitumor activity against human RPMI-8226 cells assessed as growth inhibition at 10 uM relative to control; in short: as §1
SK-MEL-5 = test: Antitumor activity against human SK-MEL-5 cells assessed as growth inhibition at 10 uM relative to control; in short: as §2
T47D = test: Antitumor activity against human T47D cells assessed as growth inhibition at 10 uM relative to control; in short: as §2
M14 = test: Antitumor activity against human M14 cells assessed as growth inhibition at 10 uM relative to control; in short: as §1
COLO 205 = test: Antitumor activity against human COLO 205 cells assessed as growth inhibition at 10 uM relative to control; in short: as §1
HT-29 = test: Antitumor activity against human HT-29 cells assessed as growth inhibition at 10 uM relative to control; in short: as §1
UACC-62 = test: Antitumor activity against human UACC-62 cells assessed as growth inhibition at 10 uM relative to control; in short: as §2
EKVX = test: Antitumor activity against human EKVX cells assessed as growth inhibition at 10 uM relative to control; in short: as §1
PC-3 = test: Antitumor activity against human PC-3 cells assessed as growth inhibition at 10 uM relative to control; in short: as §1
MCF7 = test: Antitumor activity against human MCF7 cells assessed as growth inhibition at 10 uM relative to control; in short: as §1
NCI-H322M = test: Antitumor activity against human NCI-H322M cells assessed as growth inhibition at 10 uM relative to control; in short: as §1
NCI-H23 = test: Antitumor activity against human NCI-H23 cells assessed as growth inhibition at 10 uM relative to control; in short: as §1
U-251 = test: Antitumor activity against human U-251 cells assessed as growth inhibition at 10 uM relative to control; in short: as §2
NCI-H226 = test: Antitumor activity against human NCI-H226 cells assessed as growth inhibition at 10 uM relative to control; in short: as §1
RXF 393 = test: Antitumor activity against human RXF 393 cells assessed as growth inhibition at 10 uM relative to control; in short: as §1
MDA-MB-435 = test: Antitumor activity against human MDA-MB-435 cells assessed as growth inhibition at 10 uM relative to control; in short: as §1
786-0 = test: Antitumor activity against human 786-0 cells assessed as growth inhibition at 10 uM relative to control; in short: as §1
UACC-257 = test: Antitumor activity against human UACC-257 cells assessed as growth inhibition at 10 uM relative to control; in short: as §2
SNB-75 = test: Antitumor activity against human SNB-75 cells assessed as growth inhibition at 10 uM relative to control; in short: as §2
TK-10 = test: Antitumor activity against human TK-10 cells assessed as growth inhibition at 10 uM relative to control; in short: as §2
K562 = test: Antitumor activity against human K562 cells assessed as growth inhibition at 10 uM relative to control; in short: as §1
CAKI-1 = test: Antitumor activity against human CAKI-1 cells assessed as growth inhibition at 10 uM relative to control; in short: as §1
HCT-116 = test: Antitumor activity against human HCT-116 cells assessed as growth inhibition at 10 uM relative to control; in short: as §1

N#Cc1c(-c2ccc(Cl)cc2)nc(NN2C(=O)CCC2=O)nc1N1CCOCC1 was tested, and the inhibition of growth at 10 µM (A498) was < 1%, the inhibition of growth at 10 µM (OVCAR-5) was < 1% and the inhibition of growth at 10 µM (OVCAR-3) was < 1%. For the same molecule, the inhibition of growth at 10 µM (SNB-19) was < 1%, the inhibition of growth at 10 µM (SK-OV-3) was < 1% and the inhibition of growth at 10 µM (KM12) was < 1%. The inhibition of growth at 10 µM (SK-MEL-2) was < 1%, the inhibition of growth at 10 µM (ACHN) was < 1% and the inhibition of growth at 10 µM (SW-620) was < 1%. For the same molecule, the inhibition of growth at 10 µM (HCT-15) was < 1%, the inhibition of growth at 10 µM (SK-MEL-28) was < 1% and the inhibition of growth at 10 µM (BT-549) was < 1%. For the same molecule, the inhibition of growth at 10 µM (SF-539) was < 1%, the inhibition of growth at 10 µM (NCI-H522) was 16% and the inhibition of growth at 10 µM (NCI/ADR-RES) was < 1%. The inhibition of growth at 10 µM (LOX IMVI) was < 1%, the inhibition of growth at 10 µM (CCRF-CEM) was < 1% and the inhibition of growth at 10 µM (SN12C) was < 1%. The inhibition of growth at 10 µM (OVCAR-8) was < 1%, the inhibition of growth at 10 µM (Malme-3M) was < 1% and the inhibition of growth at 10 µM (SF-268) was < 1%. For the same molecule, the inhibition of growth at 10 µM (MOLT-4) was < 1%, the inhibition of growth at 10 µM (DU-145) was < 1% and the inhibition of growth at 10 µM (RPMI-8226) was < 1%. The inhibition of growth at 10 µM (SK-MEL-5) was < 1%, the inhibition of growth at 10 µM (T47D) was < 1% and the inhibition of growth at 10 µM (M14) was < 1%. The inhibition of growth at 10 µM (COLO 205) was < 1%, the inhibition of growth at 10 µM (HT-29) was < 1% and the inhibition of growth at 10 µM (UACC-62) was < 1%. The inhibition of growth at 10 µM (EKVX) was < 1%, the inhibition of growth at 10 µM (PC-3) was < 1% and the inhibition of growth at 10 µM (MCF7) was 1%. The inhibition of growth at 10 µM (NCI-H322M) was < 1%, the inhibition of growth at 10 µM (NCI-H23) was < 1% and the inhibition of growth at 10 µM (U-251) was < 1%. The inhibition of growth at 10 µM (NCI-H226) was < 1%, the inhibition of growth at 10 µM (RXF 393) was < 1% and the inhibition of growth at 10 µM (MDA-MB-435) was < 1%. The inhibition of growth at 10 µM (786-0) was < 1%, the inhibition of growth at 10 µM (UACC-257) was < 1% and the inhibition of growth at 10 µM (SNB-75) was 33.9%. For the same molecule, the inhibition of growth at 10 µM (TK-10) was < 1%, the inhibition of growth at 10 µM (K562) was < 1% and the inhibition of growth at 10 µM (CAKI-1) was < 1%. For the same molecule, the inhibition of growth at 10 µM (HCT-116) was < 1%.
In the case of N#Cc1c(-c2ccc(Cl)cc2)nc(N/N=C/c2ccco2)nc1N1CCOCC1, the inhibition of growth at 10 µM (A498) is reported as < 1%, the inhibition of growth at 10 µM (OVCAR-5) is reported as 23.1% and the inhibition of growth at 10 µM (OVCAR-3) is reported as 33.4%. For the same molecule, the inhibition of growth at 10 µM (SNB-19) was 20%, the inhibition of growth at 10 µM (SK-OV-3) was 50.6% and the inhibition of growth at 10 µM (KM12) was < 1%. The inhibition of growth at 10 µM (SK-MEL-2) was 17.7%, the inhibition of growth at 10 µM (ACHN) was 23.3% and the inhibition of growth at 10 µM (SW-620) was 17.8%. The inhibition of growth at 10 µM (HCT-15) was 19.7%, the inhibition of growth at 10 µM (SK-MEL-28) was 34.1% and the inhibition of growth at 10 µM (BT-549) was 41.5%. It also gave an inhibition of growth at 10 µM (SF-539) of 24.7%, an inhibition of growth at 10 µM (NCI-H522) of 37.7% and an inhibition of growth at 10 µM (NCI/ADR-RES) of 24.2%. It also gave an inhibition of growth at 10 µM (LOX IMVI) of 21.3%, an inhibition of growth at 10 µM (CCRF-CEM) of 11.3% and an inhibition of growth at 10 µM (SN12C) of 17.9%. The inhibition of growth at 10 µM (OVCAR-8) was 21.1%, the inhibition of growth at 10 µM (Malme-3M) was 57.6% and the inhibition of growth at 10 µM (SF-268) was 25.5%. The inhibition of growth at 10 µM (MOLT-4) was 17%, the inhibition of growth at 10 µM (DU-145) was 14.6% and the inhibition of growth at 10 µM (RPMI-8226) was 33.5%. For the same molecule, the inhibition of growth at 10 µM (SK-MEL-5) was 19.1%, the inhibition of growth at 10 µM (T47D) was 76.8% and the inhibition of growth at 10 µM (M14) was 28.6%. It also gave an inhibition of growth at 10 µM (COLO 205) of 24.8%, an inhibition of growth at 10 µM (HT-29) of 13% and an inhibition of growth at 10 µM (UACC-62) of 41.8%. For the same molecule, the inhibition of growth at 10 µM (EKVX) was 53.5%, the inhibition of growth at 10 µM (PC-3) was 31.7% and the inhibition of growth at 10 µM (MCF7) was < 73.8%. The inhibition of growth at 10 µM (NCI-H322M) was 30.6%, the inhibition of growth at 10 µM (NCI-H23) was 29.2% and the inhibition of growth at 10 µM (U-251) was < 1%. For the same molecule, the inhibition of growth at 10 µM (NCI-H226) was 59.4%, the inhibition of growth at 10 µM (RXF 393) was < 1% and the inhibition of growth at 10 µM (MDA-MB-435) was 20.6%. For the same molecule, the inhibition of growth at 10 µM (786-0) was 25.9%, the inhibition of growth at 10 µM (UACC-257) was < 1% and the inhibition of growth at 10 µM (SNB-75) was 89.7%. For the same molecule, the inhibition of growth at 10 µM (TK-10) was 37.6%, the inhibition of growth at 10 µM (K562) was < 1% and the inhibition of growth at 10 µM (CAKI-1) was < 1%. For the same molecule, the inhibition of growth at 10 µM (HCT-116) was 23.9%.
